Bioassay records as filed in PubChem.
TAAR1 antag = human TAAR1 antagonism; inhibition, % at 3 µM; AID 624466; CHO RD-HGA16 TAAR1, Fluo-8 calcium fluorescence, antagonist; actives 1.5% (n = 360,000);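 active means inhibition above a per-plate cutoff, the mean inhibition of test compounds on that plate plus 3 SD, cut at about 49% in these data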;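 further: 0% = DMSO plus EC80 beta-PEA response and 100% = DMSO alone without agonist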
Target sequence (Q96RJ0 whole entry, looked up): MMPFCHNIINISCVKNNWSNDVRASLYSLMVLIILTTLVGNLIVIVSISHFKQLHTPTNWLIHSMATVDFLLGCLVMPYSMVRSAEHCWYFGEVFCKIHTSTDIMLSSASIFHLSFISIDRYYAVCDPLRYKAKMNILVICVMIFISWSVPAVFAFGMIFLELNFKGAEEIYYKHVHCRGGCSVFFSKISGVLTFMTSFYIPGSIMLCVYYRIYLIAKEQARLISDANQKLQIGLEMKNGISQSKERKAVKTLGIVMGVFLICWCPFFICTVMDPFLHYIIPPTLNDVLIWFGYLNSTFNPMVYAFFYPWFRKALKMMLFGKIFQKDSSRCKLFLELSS
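System: CHO RD-HGA16 cells bearing hTAAR1. Reagent: EC80 β-phenethylamine stimulus. Schedule: seeding 17-24 h prior, 75-min 37 °C, 30-min RT dye loading. Signal: Fluo-8 intracellular calcium dye fluorescence, real-time kinetic reads. Read-out: % inhibition from peak post-agonist over basal fluorescence ratio. Benchmarks: vehicle wells and EC80 agonist wells. Replicates: n of 1.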
OX1R antag-1 = antagonists of human orexin 1 receptor (OX1R); O43613; actives 1.8% (n = 330,000); AID 485270; inhibition, % at 6.6 µM; OX1R-expressing cells, FRET antagonist read-out; in the data active means inhibition mostly above about 38%, no sharp cut-off; inactive means mostly below about 40%;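 further: 0% = agonist challenge alone and 100% = reference antagonist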
CHO parental Ca = counter-screen for OX1R antagonists: effect in parental CHO cells | parental CHO-K1, ATP-induced calcium, Fluo-8 fluorescence | inhibition, % at 5.6 µM | actives 0.63% (n = 330,000);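 active means inhibition above that plate's mean sample inhibition plus 3 SD, cut at about 26% in these data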;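 further: 0% = ATP-challenged DMSO wells and 100% = DMSO wells without ATP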
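Assay system: parental CHO cells; Read-out basis: percent inhibition of ATP-evoked calcium rise, normalized to controls; Benchmarks: ATP and no-ATP DMSO wells; Compound dosing: single nominal dose of 5.6 µM per compound; Signal: Fluo-8 calcium dye fluorescence; Also added: ATP as calcium-mobilizing challenge; Repeats: singlicate.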
OX1R antag-2 = blocks the human orexin 1 receptor; inhibition, % at 5 µM; actives 0.43% (n = 330,000); O43613; CHO/OX1R cells, Fluo-8 calcium fluorescence, orexin A;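 active means inhibition above its plate's threshold, mean inhibition of all tested compounds on the plate plus 3 SD, cut at about 37% in these data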;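 further: 0% = orexin A challenge wells and 100% = SB-334867-A antagonist wells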
TAAR1 ag = human TAAR1 agonism. Q96RJ0. CHO RD-HGA16 TAAR1, Fluo-8 calcium fluorescence; vehicle wells 0%, saturating PEA agonist 100%. activation, % at 3 µM. actives 0.99% (n = 360,000);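 active means activation above the mean activation of all test compounds in the run plus 3 SD, cut at about 38% in these data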
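Test system: RD-HGA16 (CHO) cells co-expressing Gα16 and hTAAR1; dosing: one-point dosing at 3 µM (nominal); timing: 17-24 h seeding, 75 min 37 °C dye, 30 min RT; signal: kinetic Fluo-8 calcium fluorescence; read-out basis: % activation relative to PEA EC100 response; controls: DMSO and PEA EC100; replicates: n 1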
The depositor's hits bear a star; . = not tested or not shown. The list is not random: actives were taken first. Their share in the collection is about 4%.

SMILES	TAAR1 antag	OX1R antag-1	CHO parental Ca	OX1R antag-2	TAAR1 ag
Cc1cccc(OCC(=O)OCC(=O)Nc2sccc2C(N)=O)c1	55.5*	2.9	33.1*	43.6*	29.9
O=C(CN1CCOCC1)Nc1ccc(Cl)cn1	-4.6	11.2	-2.4	-10.0	3.3
CCN(CC)CCN1C(=O)C2C(C(=O)Nc3cccc(C)c3)C3C=CC2(O3)C1C(=O)NC1CCCC(C)C1C (stereo not drawn)	-3.9	-23.8	-12.9	-24.6	7.6
Cc1cccc(N2C(=O)c3cccc4c(N(C)CCO)ccc(c34)C2=O)c1	.	31.0	25.6	46.2*	.
O=C(Nc1cc([N+](=O)[O-])ccc1C(=O)NCCN1CCOCC1)c1ccccc1	1.7	75.4*	-10.4	-5.5	2.8
O=S(=O)(Nc1ccccc1)c1ccc(Oc2ncc(C(F)(F)F)cc2Cl)cc1	69.2*	46.9*	73.3*	88.2*	37.5*
COC1=CC(=O)c2ccccc2C1=O	.	92.4*	-3.1	8.6	.
CNC(=S)N(CCCO)Cc1cc2cc3c(cc2[nH]c1=O)OCO3	4.5	-5.7	7.0	-3.8	-0.4
Cc1ccc(S(=O)(=O)Nc2ccc(SC(F)F)cc2)c(C)c1	32.3	-12.0	42.8*	1.6	3.4
COc1cc(N2CCCC2)c(OC)cc1/C=C1/NC(=S)NC1=O	50.8*	25.4	32.0*	63.5*	45.1*
Cc1cc(N2CCN(CC(C)(C)O)C[C@H]2C)ccc1N1CCN(Cc2ccccc2)[C@H](C)C1	-14.3	.	.	.	2.5
Oc1ccccc1-c1cc(-c2ccc3c(c2)OCCO3)n[nH]1	19.9	59.0*	-3.0	17.5	5.5
COC(=O)C1=C(C)N(Cc2ccccc2)C(=S)NC1c1cccc(Br)c1 (stereo not drawn)	42.8	.	.	.	-1.8
O=C(NCc1ccccc1)[C@@H]1CCCN1C(=O)[C@H]1CCCN1C(=O)c1cccc2ccccc12	-1.1	.	.	.	-0.8
Cc1[nH]c2ccccc2c1/C=N/Nc1ccc([N+](=O)[O-])cc1	46.9	17.1	56.8*	52.5*	14.3
O=C(Nc1ccc(-c2noc(-c3cccs3)n2)cc1)c1cccnc1	55.9*	61.1	-0.4	3.7	17.2
O=C(c1ccc(-n2ccnc2)cc1)N1CCCC(CO)(Cc2cccc(Cl)c2)C1 (stereo not drawn)	-20.8	0.1	-19.7	-11.5	7.1
Cc1nccn1CC(=O)N/N=C/c1c[nH]c2ccccc12	-34.8	30.2	-6.5	-7.1	25.0
O=C(NC1CCN(Cc2ccccc2)CC1)C1CCCN(S(=O)(=O)c2cccc3nonc23)C1 (stereo not drawn)	8.4	70.1*	-18.7	-19.2	6.9
Cc1cc(C(=O)NC2CCCc3c2cnn3-c2cccc(C)c2C)n(C)n1 (stereo not drawn)	-11.8	53.9	54.6*	24.6	5.1
CC(C)C[C@@H]1NC(=O)[C@@H]2CSCCS(=O)(=O)N2C1=O	-1.9	.	.	.	1.1
COc1ccc(S(=O)(=O)NNC(=O)Nc2ccc(F)cc2F)c(OC)c1	-6.7	9.8	9.1	1.1	3.1
CCCc1nc2ccc(C)cn2c1Cc1cccc(Cl)c1	-10.2	.	.	.	-2.4
CCOc1ccc2nc(NC(=O)c3ccc(C)o3)sc2c1	-3.8	37.7*	-15.2	-2.1	4.7
CCNC(=O)C1(C)CCN(Cc2noc(-c3c(C)noc3C)n2)C1 (stereo not drawn)	-8.1	.	.	.	0.1
Cc1cccc(CC(C)NC(=O)c2cc(COc3ccc(C)c(C)c3)on2)n1 (stereo not drawn)	-19.6	35.5	-14.8	-24.5	2.9
COc1ccccc1N(CC(=O)NCCSc1ccccn1)S(=O)(=O)c1ccccc1	48.0	51.1*	-26.7	-15.1	11.4
Cc1ccc(C)c(S(=O)(=O)Nc2ccccc2C(=O)Nc2cc(C)on2)c1	0.2	36.1*	-12.5	-2.8	5.4
